Reference: ChEMBL document CHEMBL1240487, “Discovery of a potent, selective, and orally bioavailable pyridinyl-pyrimidine phthalazine aurora kinase inhibitor” (J Med Chem, 2010)
≈ marks a conversion by molar mass, not a printed value. Calls of active or inactive are those of the source. No cut-off for these calls is given here.

Columns and labels:
[1] = molecular target: Serine/threonine-protein kinase PLK1 (Homo sapiens, UniProt P53350); experiment: Inhibition of PLK1 by HTRF assay
Outline: (§1)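 Enzyme inhibition was run with ATP at its Km for each kinase. Values are averages of at least two determinations.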

[2] = Oral bioavailability in Sprague-Dawley rat at 2 mg/kg; format: ADME, organism-based; conditions: in vivo
[3] = molecular target: Cyclin-dependent kinase 2 (Homo sapiens, UniProt P24941); experiment: Inhibition of CDK2 by HTRF assay; outline: as §1
[4] = Aqueous equilibrium solubility of the compound in 0.01N HCL; format: physicochemical
[5] = molecular target: Tyrosine-protein kinase BTK (Homo sapiens, UniProt Q06187); experiment: Inhibition of BTK by HTRF assay
[6] = molecular target: T1, Tyrosine-protein kinase JAK3 (Homo sapiens, UniProt P52333); experiment: Inhibition of Jak3 by HTRF assay; outline: as §1
T1 sequence (P52333 whole entry): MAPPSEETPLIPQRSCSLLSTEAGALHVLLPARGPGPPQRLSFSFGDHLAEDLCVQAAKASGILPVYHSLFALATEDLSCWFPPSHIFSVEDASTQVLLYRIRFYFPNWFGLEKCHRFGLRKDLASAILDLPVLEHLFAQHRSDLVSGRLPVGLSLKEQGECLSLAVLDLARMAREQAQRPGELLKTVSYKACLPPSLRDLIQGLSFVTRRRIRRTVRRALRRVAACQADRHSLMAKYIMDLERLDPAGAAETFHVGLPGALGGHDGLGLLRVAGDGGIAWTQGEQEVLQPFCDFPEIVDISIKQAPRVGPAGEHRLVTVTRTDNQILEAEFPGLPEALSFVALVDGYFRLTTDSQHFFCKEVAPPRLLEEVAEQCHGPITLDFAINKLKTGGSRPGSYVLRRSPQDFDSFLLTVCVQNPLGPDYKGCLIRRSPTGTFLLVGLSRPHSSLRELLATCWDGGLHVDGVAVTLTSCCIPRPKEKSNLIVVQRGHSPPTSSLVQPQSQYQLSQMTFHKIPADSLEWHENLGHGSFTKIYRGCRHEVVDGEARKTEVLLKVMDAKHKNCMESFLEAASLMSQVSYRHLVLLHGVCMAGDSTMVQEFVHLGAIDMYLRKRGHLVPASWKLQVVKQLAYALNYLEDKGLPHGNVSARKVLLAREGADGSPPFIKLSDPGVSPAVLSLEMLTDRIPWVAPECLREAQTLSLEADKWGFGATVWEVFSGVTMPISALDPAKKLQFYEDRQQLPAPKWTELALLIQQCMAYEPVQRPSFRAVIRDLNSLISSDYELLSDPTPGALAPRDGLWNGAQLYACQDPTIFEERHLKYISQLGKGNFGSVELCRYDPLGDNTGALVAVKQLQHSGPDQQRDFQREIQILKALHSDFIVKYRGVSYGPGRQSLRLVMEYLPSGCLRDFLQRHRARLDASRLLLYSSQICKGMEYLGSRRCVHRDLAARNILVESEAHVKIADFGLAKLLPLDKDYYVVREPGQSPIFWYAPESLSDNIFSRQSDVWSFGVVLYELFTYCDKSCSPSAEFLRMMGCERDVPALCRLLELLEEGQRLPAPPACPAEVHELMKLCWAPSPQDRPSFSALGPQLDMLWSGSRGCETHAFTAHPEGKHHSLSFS

[7] = molecular target: Mitogen-activated protein kinase 9 (Homo sapiens, UniProt P45984); experiment: Inhibition of JNK2 by HTRF assay; outline: as §1
Aurora kinase B [8] = molecular target: T2, Aurora kinase B (Homo sapiens, UniProt Q96GD4); experiment: Inhibition of Aurora B by HTRF assay; outline: as §1
[9] = molecular target: T3, Aurora kinase A/Targeting protein for Xklp2 (Homo sapiens, UniProt O14965); experiment: Inhibition of Aurora A/TPX2 (1-43) by HTRF assay; format: protein-complex assay; outline: as §1
T3 sequence (O14965 whole entry): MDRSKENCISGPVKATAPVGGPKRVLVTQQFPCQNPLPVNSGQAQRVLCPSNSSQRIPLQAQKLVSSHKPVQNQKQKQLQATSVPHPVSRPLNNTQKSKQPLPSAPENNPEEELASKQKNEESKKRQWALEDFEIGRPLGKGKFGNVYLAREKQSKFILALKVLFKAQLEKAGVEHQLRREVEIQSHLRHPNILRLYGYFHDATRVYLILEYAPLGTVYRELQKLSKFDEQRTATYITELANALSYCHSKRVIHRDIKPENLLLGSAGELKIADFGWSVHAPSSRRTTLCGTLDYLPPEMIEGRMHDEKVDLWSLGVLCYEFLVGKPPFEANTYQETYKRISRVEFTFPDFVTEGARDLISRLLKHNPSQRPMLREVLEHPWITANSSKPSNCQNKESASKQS
T3 sequence (Q9ULW0 whole entry): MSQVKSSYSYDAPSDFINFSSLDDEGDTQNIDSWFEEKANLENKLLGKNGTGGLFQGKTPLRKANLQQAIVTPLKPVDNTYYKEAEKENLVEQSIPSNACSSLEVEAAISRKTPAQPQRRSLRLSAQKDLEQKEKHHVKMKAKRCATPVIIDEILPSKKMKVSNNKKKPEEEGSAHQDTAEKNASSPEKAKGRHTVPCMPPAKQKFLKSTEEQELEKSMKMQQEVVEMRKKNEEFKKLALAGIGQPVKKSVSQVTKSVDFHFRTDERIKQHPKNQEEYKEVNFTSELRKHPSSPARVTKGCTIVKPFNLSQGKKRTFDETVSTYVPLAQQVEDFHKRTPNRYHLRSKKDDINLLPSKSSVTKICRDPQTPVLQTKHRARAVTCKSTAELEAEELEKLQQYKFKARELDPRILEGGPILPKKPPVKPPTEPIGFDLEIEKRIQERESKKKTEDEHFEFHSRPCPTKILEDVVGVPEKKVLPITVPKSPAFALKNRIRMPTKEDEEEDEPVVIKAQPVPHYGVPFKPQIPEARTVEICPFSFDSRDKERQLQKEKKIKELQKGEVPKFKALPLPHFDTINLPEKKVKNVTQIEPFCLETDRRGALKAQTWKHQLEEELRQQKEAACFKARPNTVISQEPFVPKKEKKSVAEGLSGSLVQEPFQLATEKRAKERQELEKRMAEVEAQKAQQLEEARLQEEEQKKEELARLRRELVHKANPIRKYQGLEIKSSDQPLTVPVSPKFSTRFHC

Aurora kinase B [10] = molecular target: T2, Aurora kinase B; experiment: Inhibition of aurora B in human HeLa cells assessed as reduction of histone H3 phosphorylation at Ser10 at 0.313 uM after 24 hrs by flow cytometry
[11] = molecular target: Aurora kinase A (Homo sapiens) (UniProt O14965); experiment: Inhibition of aurora A autophosphorylation in human HeLa cells at 0.313 uM after 3 hrs by Western blotting
Plasma = experiment: Fraction unbound in mouse plasma at 10 uM after 24 hrs by ultrafiltration; format: ADME, cell-free
[12] = molecular target: Macrophage colony-stimulating factor 1 receptor (Homo sapiens, UniProt P07333); experiment: Inhibition of c-Fms by HTRF assay; outline: as §1
Sequence of Macrophage colony-stimulating factor 1 receptor (P07333 whole entry): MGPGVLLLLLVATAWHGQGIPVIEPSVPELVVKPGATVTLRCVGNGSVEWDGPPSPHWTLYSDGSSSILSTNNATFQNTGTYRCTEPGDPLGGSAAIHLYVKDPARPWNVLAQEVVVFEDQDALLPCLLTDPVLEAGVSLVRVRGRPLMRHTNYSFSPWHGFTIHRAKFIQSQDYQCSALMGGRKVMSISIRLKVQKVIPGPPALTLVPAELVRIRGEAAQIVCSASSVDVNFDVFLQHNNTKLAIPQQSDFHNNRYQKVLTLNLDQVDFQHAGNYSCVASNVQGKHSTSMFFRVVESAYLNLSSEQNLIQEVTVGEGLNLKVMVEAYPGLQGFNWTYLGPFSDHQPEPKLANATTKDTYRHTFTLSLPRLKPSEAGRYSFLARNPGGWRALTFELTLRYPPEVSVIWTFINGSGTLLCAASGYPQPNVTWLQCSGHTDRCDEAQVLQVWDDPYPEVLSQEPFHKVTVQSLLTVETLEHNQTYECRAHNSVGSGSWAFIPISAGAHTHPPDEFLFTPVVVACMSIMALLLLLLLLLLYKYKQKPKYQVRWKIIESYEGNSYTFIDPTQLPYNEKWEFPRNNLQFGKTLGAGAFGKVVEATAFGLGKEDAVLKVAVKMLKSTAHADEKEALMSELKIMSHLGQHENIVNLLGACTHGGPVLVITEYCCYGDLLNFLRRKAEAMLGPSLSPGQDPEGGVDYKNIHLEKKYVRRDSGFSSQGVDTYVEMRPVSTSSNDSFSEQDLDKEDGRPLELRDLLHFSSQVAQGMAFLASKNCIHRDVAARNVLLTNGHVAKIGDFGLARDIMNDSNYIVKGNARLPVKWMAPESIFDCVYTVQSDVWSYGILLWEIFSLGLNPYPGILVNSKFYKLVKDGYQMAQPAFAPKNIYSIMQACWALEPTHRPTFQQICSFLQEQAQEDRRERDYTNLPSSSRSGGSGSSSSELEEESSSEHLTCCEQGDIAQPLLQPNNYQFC

Sequence of Serine/threonine-protein kinase PLK1 (P53350 whole entry): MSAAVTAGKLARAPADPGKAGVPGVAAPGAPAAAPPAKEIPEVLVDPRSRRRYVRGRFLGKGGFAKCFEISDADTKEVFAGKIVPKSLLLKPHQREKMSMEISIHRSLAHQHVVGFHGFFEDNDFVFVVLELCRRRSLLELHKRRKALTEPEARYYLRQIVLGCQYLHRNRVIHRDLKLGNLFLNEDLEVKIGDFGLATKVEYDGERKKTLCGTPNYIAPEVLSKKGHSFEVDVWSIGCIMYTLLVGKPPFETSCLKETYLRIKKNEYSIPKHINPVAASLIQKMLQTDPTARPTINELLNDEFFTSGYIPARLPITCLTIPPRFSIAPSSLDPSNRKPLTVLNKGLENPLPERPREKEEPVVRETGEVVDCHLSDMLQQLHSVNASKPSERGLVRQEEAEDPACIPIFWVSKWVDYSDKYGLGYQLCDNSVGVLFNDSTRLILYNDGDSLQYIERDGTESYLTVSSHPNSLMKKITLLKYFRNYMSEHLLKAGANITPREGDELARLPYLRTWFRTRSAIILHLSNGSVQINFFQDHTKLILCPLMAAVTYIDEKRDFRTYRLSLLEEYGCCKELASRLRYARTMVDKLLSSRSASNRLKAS
T2 sequence (Q96GD4 whole entry): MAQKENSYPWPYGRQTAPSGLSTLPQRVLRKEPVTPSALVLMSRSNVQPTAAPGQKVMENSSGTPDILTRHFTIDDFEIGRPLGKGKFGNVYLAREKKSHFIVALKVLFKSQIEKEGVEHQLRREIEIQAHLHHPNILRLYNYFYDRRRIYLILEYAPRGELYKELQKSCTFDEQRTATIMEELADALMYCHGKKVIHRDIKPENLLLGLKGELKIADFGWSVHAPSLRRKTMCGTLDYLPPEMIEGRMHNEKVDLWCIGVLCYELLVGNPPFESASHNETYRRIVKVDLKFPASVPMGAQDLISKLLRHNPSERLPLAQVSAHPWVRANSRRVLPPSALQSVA
Sequence of Mitogen-activated protein kinase 9 (P45984 whole entry): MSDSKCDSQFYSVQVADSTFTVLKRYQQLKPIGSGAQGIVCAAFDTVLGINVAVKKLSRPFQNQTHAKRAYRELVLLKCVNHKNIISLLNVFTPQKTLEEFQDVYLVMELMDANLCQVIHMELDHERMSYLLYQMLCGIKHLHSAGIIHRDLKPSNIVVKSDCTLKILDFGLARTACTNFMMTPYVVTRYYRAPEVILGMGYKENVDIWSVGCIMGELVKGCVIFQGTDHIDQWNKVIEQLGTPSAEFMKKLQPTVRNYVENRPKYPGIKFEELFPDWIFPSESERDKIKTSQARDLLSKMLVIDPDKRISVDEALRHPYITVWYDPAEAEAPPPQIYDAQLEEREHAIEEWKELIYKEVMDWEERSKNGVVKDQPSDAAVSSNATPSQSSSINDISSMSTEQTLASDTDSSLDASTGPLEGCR
Sequence of Tyrosine-protein kinase BTK (Q06187 whole entry): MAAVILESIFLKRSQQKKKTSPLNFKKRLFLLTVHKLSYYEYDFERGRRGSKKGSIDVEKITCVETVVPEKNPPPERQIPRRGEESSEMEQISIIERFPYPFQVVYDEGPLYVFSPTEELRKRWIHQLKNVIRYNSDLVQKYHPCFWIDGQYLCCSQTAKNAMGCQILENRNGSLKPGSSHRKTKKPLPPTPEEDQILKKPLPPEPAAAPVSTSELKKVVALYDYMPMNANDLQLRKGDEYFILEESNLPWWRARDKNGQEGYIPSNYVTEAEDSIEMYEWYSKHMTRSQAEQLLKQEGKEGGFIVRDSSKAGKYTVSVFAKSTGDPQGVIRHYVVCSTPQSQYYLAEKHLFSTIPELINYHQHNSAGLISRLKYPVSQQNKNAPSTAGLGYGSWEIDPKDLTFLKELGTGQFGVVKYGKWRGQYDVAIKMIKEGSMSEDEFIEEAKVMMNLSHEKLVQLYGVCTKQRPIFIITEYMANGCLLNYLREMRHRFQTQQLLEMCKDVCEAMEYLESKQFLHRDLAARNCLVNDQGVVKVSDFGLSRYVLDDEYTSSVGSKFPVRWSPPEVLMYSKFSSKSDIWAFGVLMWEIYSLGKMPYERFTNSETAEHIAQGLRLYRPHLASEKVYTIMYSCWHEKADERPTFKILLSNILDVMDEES

Row | IC50 [1] | bioavailability [2] | IC50 [3] | solubility thermodynamic [4] | IC50 [5] | IC50 [6] | IC50 [7] | IC50 (Aurora kinase B [8]) | IC50 [9] | Activity (Aurora kinase B [10]) | Activity [11] | unbound concentration (Plasma) | IC50 [12] | Compound
1 | > 1000 nM | < 1% | > 1000 nM | 5 µg/mL (≈ 10.2 µM) | > 1000 nM | > 1000 nM | > 1000 nM | 9 nM | 16 nM | – | – | – | – | CNc1nccc(-c2cccnc2Oc2ccc(NC(=O)c3ccccc3Nc3ccccc3)cc2)n1
2 | > 25000 nM | – | – | > 200 µg/mL | > 25000 nM | > 25000 nM | > 25000 nM | 15 nM | 41 nM | Active | Active | < 2.5 ng/mL | – | CNc1nccc(-c2cccnc2Oc2ccc(Nc3nnc(-c4ccc(F)cc4)c4ccccc34)cc2)n1
3 | > 8000 nM | – | – | – | – | > 8000 nM | > 8000 nM | 66 nM | 586 nM | – | – | – | 1580 nM | CNc1nccc(-c2cccnc2Oc2ccc(NC(=O)c3cccc(C(F)(F)F)c3)cc2C)n1
